Measured values as given in ChEMBL document CHEMBL1806357, “A regioselective synthesis of some new pyrazol-1'-ylpyrazolo[1,5-a]pyrimidines in aqueous medium and their evaluation as antimicrobial agents” (2011).
≈ marks a conversion by molar mass, not a printed value.

Assays:
Assay type in all cases: functional
Fusarium oxysporum [1] = assay: Antifungal activity against Fusarium oxysporum at 200 ug/ml after 7 days by poisoned food technique relative to control
Procedure, shortened: (§1)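 Poisoned food technique with soil-isolated fungi on PDA. Compound from a 1 mg/ml DMSO stock was added to molten agar at 40 ± 2 °C to give 10, 50, 100 or 200 µg/ml. A 6 mm mycelial disc from a 6-day culture was placed centrally, and plates were held at 28 ± 1 °C. Radial growth was measured after 7 days, and % inhibition was calculated against PDA/DMSO control, in triplicate.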

Fusarium oxysporum [2] = assay: Antifungal activity against Fusarium oxysporum at 100 ug/ml after 7 days by poisoned food technique relative to control; procedure, shortened: as §1
Alternaria alternata [3] = assay: Antifungal activity against Alternaria alternata at 10 ug/ml after 7 days by poisoned food technique relative to 10 ug/ml mancozeb
Pseudomonas aeruginosa [4] = assay: Antibacterial activity against Pseudomonas aeruginosa ATCC 25668 after 24 hrs by broth microdilution method; settings: ATCC 25668, 24 h
Bacillus cereus [5] = assay: Antibacterial activity against Bacillus cereus ATCC 11778 at 2 mg/ml after 24 hrs by agar-well diffusion technique; settings: ATCC 11778, 24 h, read-out: DIZ
Procedure, shortened: (§2)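 Agar-well diffusion used MHA seeded with 24 h cultures at 0.5 McFarland (1 × 10^6 CFU/ml). 100 µl of compound (2 mg/ml in DMSO, filter-sterilized) went into each 6 mm well. Plates were incubated upright at 37 ± 1 °C for 24 h, and the inhibition zone diameter was measured in mm. DMSO was the negative control. Values are the mean of three replicates.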

Helminthosporium [6] = assay: Antifungal activity against Helminthosporium sp. at 10 ug/ml after 7 days by poisoned food technique relative to control; procedure, shortened: as §1
Helminthosporium [7] = assay: Antifungal activity against Helminthosporium sp. at 100 ug/ml after 7 days by poisoned food technique relative to control; procedure, shortened: as §1
Aspergillus terreus [8] = assay: Antifungal activity against Aspergillus terreus at 100 ug/ml after 7 days by poisoned food technique relative to control; procedure, shortened: as §1
Fusarium oxysporum [9] = assay: Antifungal activity against Fusarium oxysporum at 10 ug/ml after 7 days by poisoned food technique relative to 10 ug/ml mancozeb
Aspergillus terreus [10] = assay: Antifungal activity against Aspergillus terreus at 10 ug/ml after 7 days by poisoned food technique relative to control; procedure, shortened: as §1
Helminthosporium [11] = assay: Antifungal activity against Helminthosporium sp. at 10 ug/ml after 7 days by poisoned food technique relative to 10 ug/ml mancozeb
Alternaria alternata [12] = assay: Antifungal activity against Alternaria alternata at 100 ug/ml after 7 days by poisoned food technique relative to control; procedure, shortened: as §1
Alternaria alternata [13] = assay: Antifungal activity against Alternaria alternata at 50 ug/ml after 7 days by poisoned food technique relative to control; procedure, shortened: as §1
Bacillus cereus [14] = assay: Antibacterial activity against Bacillus cereus ATCC 11778 after 24 hrs by broth microdilution method; settings: ATCC 11778, 24 h
Aspergillus terreus [15] = assay: Antifungal activity against Aspergillus terreus at 50 ug/ml after 7 days by poisoned food technique relative to control; procedure, shortened: as §1
Staphylococcus aureus [16] = assay: Antibacterial activity against Staphylococcus aureus ATCC 9144 after 24 hrs by broth microdilution method; settings: ATCC 9144, 24 h
Alternaria alternata [17] = assay: Antifungal activity against Alternaria alternata at 200 ug/ml after 7 days by poisoned food technique relative to control; procedure, shortened: as §1
Pseudomonas aeruginosa [18] = assay: Antibacterial activity against Pseudomonas aeruginosa ATCC 25668 at 2 mg/ml after 24 hrs by agar-well diffusion technique; settings: ATCC 25668, 24 h, read-out: DIZ; procedure, shortened: as §2
Alternaria alternata [19] = assay: Antifungal activity against Alternaria alternata at 10 ug/ml after 7 days by poisoned food technique relative to control; procedure, shortened: as §1
Escherichia coli [20] = assay: Antibacterial activity against Escherichia coli ATCC 8739 after 24 hrs by broth microdilution method; settings: ATCC 8739, 24 h
Staphylococcus aureus [21] = assay: Antibacterial activity against Staphylococcus aureus ATCC 9144 at 2 mg/ml after 24 hrs by agar-well diffusion technique; settings: ATCC 9144, 24 h, read-out: DIZ; procedure, shortened: as §2
Aspergillus terreus [22] = assay: Antifungal activity against Aspergillus terreus at 200 ug/ml after 7 days by poisoned food technique relative to control; procedure, shortened: as §1
Helminthosporium [23] = assay: Antifungal activity against Helminthosporium sp. at 50 ug/ml after 7 days by poisoned food technique relative to control; procedure, shortened: as §1
Fusarium oxysporum [24] = assay: Antifungal activity against Fusarium oxysporum at 10 ug/ml after 7 days by poisoned food technique relative to control; procedure, shortened: as §1
Fusarium oxysporum [25] = assay: Antifungal activity against Fusarium oxysporum at 50 ug/ml after 7 days by poisoned food technique relative to control; procedure, shortened: as §1
Escherichia coli [26] = assay: Antibacterial activity against Escherichia coli ATCC 8739 at 2 mg/ml after 24 hrs by agar-well diffusion technique; settings: ATCC 8739, 24 h, read-out: DIZ; procedure, shortened: as §2
Helminthosporium [27] = assay: Antifungal activity against Helminthosporium sp. at 200 ug/ml after 7 days by poisoned food technique relative to control; procedure, shortened: as §1

## Cc1cc(C)n2nc(-n3nc(C)cc3C)cc2n1
Fusarium oxysporum [1]
  Activity: 71.9%
Fusarium oxysporum [2]
  Activity: 67%
Alternaria alternata [3]
  fold change (FC): 2.6
Pseudomonas aeruginosa [4]
  MIC: > 400 µg/mL
Bacillus cereus [5]
  zone of inhibition at 2000 µg/mL: 7 mm
Helminthosporium [6]
  Activity: 42.2%
Helminthosporium [7]
  Activity: 79.2%
Aspergillus terreus [8]
  Activity: 68.5%
Fusarium oxysporum [9]
  fold change (FC): 2
Aspergillus terreus [10]
  Activity: 9.87%
Helminthosporium [11]
  fold change (FC): 3.4
Alternaria alternata [12]
  Activity: 71.6%
Alternaria alternata [13]
  Activity: 69.5%
Bacillus cereus [14]
  MIC: > 400 µg/mL
Aspergillus terreus [15]
  Activity: 33.7%
Staphylococcus aureus [16]
  MIC: 400 µg/mL (≈ 1660 µM)
Alternaria alternata [17]
  Activity: 73.1%
Pseudomonas aeruginosa [18]
  zone of inhibition at 2000 µg/mL: 7 mm
Alternaria alternata [19]
  Activity: 47.5%
Escherichia coli [20]
  MIC: > 400 µg/mL
Staphylococcus aureus [21]
  zone of inhibition at 2000 µg/mL: 7 mm
Aspergillus terreus [22]
  Activity: 73.2%
Helminthosporium [23]
  Activity: 66.6%
Fusarium oxysporum [24]
  Activity: 56%
Fusarium oxysporum [25]
  Activity: 67%
Escherichia coli [26]
  zone of inhibition at 2000 µg/mL: 7 mm
Helminthosporium [27]
  Activity: 79.2%
